ChEMBL document CHEMBL3120160, “Nucleotide prodrugs of 2'-deoxy-2'-spirooxetane ribonucleosides as novel inhibitors of the HCV NS5B polymerase” (J Med Chem, 2014)
pEC50, pKi: −log10 of the molar value.

Experiments:
[1] = Cytotoxicity against human HuH7 cells assessed as inhibition of cell proliferation after 3 days by BrdU incorporation assay; format: cell-based, Huh-7
How it was run: (§1)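 Huh7 HCV replicon cells treated with compound for 3 days in 384-well format; antiviral EC50 and cytotoxic CC50 are each the mean of at least three repeats.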

Hepatitis C virus [2] = test: Antiviral activity against Hepatitis C virus genotype 1b in human Huh7-luc clone ET replicon cells assessed as inhibition of replicon replication after 3 days by luciferase assay; format: functional, organism-based, Hepacivirus hominis; conditions: Huh-7, 72 h; how it was run: as §1
Liver [3] = test: Cmax in Sprague-Dawley rat liver assessed as triphosphate metabolite level at 50 mg/kg, po administered as single dose measured per gm of tissue; format: ADME, organism-based; set-up: dose 50 mg/kg, route oral; conditions: in vivo
Liver [4] = test: Tmax in Sprague-Dawley rat liver assessed as triphosphate metabolite level at 50 mg/kg, po administered as single dose; format: ADME, organism-based; set-up: dose 50 mg/kg, route oral; conditions: in vivo
Hepatocyte [5] = test: Prodrug activation in human hepatocytes assessed as triphosphate metabolite formation at 10 uM after 2 hrs by LC-MS analysis; format: ADME, cell-based
How it was run: (§2)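 Prodrugs incubated at 10 μM with rat or human hepatocyte cultures; triphosphate metabolite quantified by LC–MS of cell lysates at 2 and 8 h.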

Hepatocyte [6] = test: Prodrug activation in rat hepatocytes assessed as triphosphate metabolite formation at 10 uM after 2 hrs by LC-MS analysis; format: ADME, cell-based; how it was run: as §2
Hepatocyte [7] = test: Prodrug activation in human hepatocytes assessed as triphosphate metabolite formation at 10 uM after 8 hrs by LC-MS analysis; format: ADME, cell-based; how it was run: as §2
Hepatocyte [8] = test: Prodrug activation in rat hepatocytes assessed as triphosphate metabolite formation at 10 uM after 8 hrs by LC-MS analysis; format: ADME, cell-based; how it was run: as §2
Liver [9] = test: AUC (0 to last) in Sprague-Dawley rat liver assessed as triphosphate metabolite level at 50 mg/kg, po administered as single dose; format: ADME, organism-based; set-up: time 0 - last, dose 50 mg/kg, route oral; conditions: in vivo
Liver [10] = test: AUC (0 to infinity) in Sprague-Dawley rat liver assessed as triphosphate metabolite level at 50 mg/kg, po administered as single dose; format: ADME, organism-based; set-up: time infinity, dose 50 mg/kg, route oral; conditions: in vivo
Hepatitis C virus [11] = test: Antiviral activity against Hepatitis C virus genotype 1b harboring NS5B polymerase S282T mutant gene in human Huh7-luc clone ET replicon cells assessed as inhibition of replicon replication after 3 days by luciferase assay; format: functional, organism-based, Hepacivirus hominis; conditions: Huh-7, 72 h
How it was run: (§3)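 Activity measured in a transient HCV replicon assay in which the NS5B polymerase carries the S282T substitution.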

Hepatitis C virus [12] = test: Ratio of EC50 for Hepatitis C virus genotype 1b harboring NS5B polymerase S282T mutant gene to EC50 for Hepatitis C virus genotype 1b harboring wild type NS5B polymerase in human Huh7-luc clone ET replicon cells by luciferase assay; format: functional, Hepacivirus hominis, Huh-7
[13] = Inhibition of wild type Hepatitis C virus truncated NS5B RNA dependent RNA polymerase lacking C-terminal 21 aminoacids using cIRES as template after 2 hrs by filter plate assay; set-up: species or system Hepacivirus hominis
How it was run: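 Wild-type HCV RdRp biochemical assay, tested with the nucleoside 5′-triphosphate (NTP) form; value reported as Ki, the average of two independent experiments.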

Hepatitis C virus [14] = test: Antiviral activity against Hepatitis C virus harboring NS5B polymerase S282T mutant gene; format: functional, Hepacivirus hominis; how it was run: as §3
Hepatitis C virus [15] = test: Ratio of EC90 for Hepatitis C virus harboring NS5B polymerase S282T mutant gene to EC90 for Hepatitis C virus harboring wild type NS5B polymerase; format: functional, Hepacivirus hominis

Structure (SMILES)	CC50 at 72 h [1] [µM]	pEC50 (Hepatitis C virus [2])	other results
O=C(CNP(=O)(OC[C@H]1O[C@@H](n2ccc(=O)[nH]c2=O)[C@@]2(CCO2)[C@@H]1O)Oc1ccc(Cl)cc1)OCc1ccccc1 (mixture of isomers)	> 98	6.49	–
C[C@H](N[P@](=O)(OC[C@H]1O[C@@H](n2ccc(=O)[nH]c2=O)[C@@]2(CCO2)[C@@H]1O)Oc1ccccc1)C(=O)OCc1ccccc1	> 98	5.68	–
C[C@H](NP(=O)(OC[C@H]1O[C@@H](n2ccc(N)nc2=O)[C@@]2(CCO2)[C@@H]1O)Oc1ccc(Cl)cc1)C(=O)OCc1ccccc1 (mixture of isomers)	> 98	5.59	–
C[C@H](N[P@@](=O)(OC[C@H]1O[C@@H](n2ccc(=O)[nH]c2=O)[C@@]2(CCO2)[C@@H]1O)Oc1ccccc1)C(=O)OCc1ccccc1	> 98	5.30	–
CC(C)COC(=O)[C@H](C)NP(=O)(OC[C@H]1O[C@@H](n2ccc(=O)[nH]c2=O)[C@@]2(CCO2)[C@@H]1O)Oc1ccccc1 (mixture of isomers)	> 98	6.64	–
C[C@@]1(O)[C@H](O)[C@@H](CO)O[C@H]1n1ccc(N)nc1=O	> 98	5.34	–
C[C@H](N[P@](=O)(OC[C@H]1O[C@@H](n2ccc(=O)[nH]c2=O)[C@@]2(CCO2)[C@@H]1O)Oc1cccc2ccccc12)C(=O)OCc1ccccc1	> 98	5.43	–
Cc1ccc(C(C)C)c(OP(=O)(N[C@@H](C)C(=O)OCc2ccccc2)OC[C@H]2O[C@@H](n3ccc(=O)[nH]c3=O)[C@@]3(CCO3)[C@@H]2O)c1 (mixture of isomers)	29.6	5.12	–
CC[C@H](NP(=O)(OC[C@H]1O[C@@H](n2ccc(=O)[nH]c2=O)[C@@]2(CCO2)[C@@H]1O)Oc1ccccc1)C(=O)OCc1ccccc1 (mixture of isomers)	> 98	5.24	Cmax (Liver [3]): 419 ng/g; Tmax (Liver [4]): 6 h; Drug metabolism (Hepatocyte [5]): 202 ng/mL; Drug metabolism (Hepatocyte [6]): 215 ng/mL; Drug metabolism (Hepatocyte [7]): 1480 ng/mL; Drug metabolism (Hepatocyte [8]): 87 ng/mL; AUClast (Liver [9]): 1108 ng·h/mL
C[C@@]1(F)[C@H](O)[C@@H](CO)O[C@H]1n1ccc(N)nc1=O	> 98	5.72	–
Nc1ccn([C@@H]2O[C@H](CO)[C@@H](O)[C@]23CCO3)c(=O)n1	> 98	4.77	–
CCCCOC(=O)[C@H](C)N[P@](=O)(OC[C@H]1O[C@@H](n2ccc(=O)[nH]c2=O)[C@@]2(CCO2)[C@@H]1O)Oc1ccccc1	> 98	5.66	–
C[C@H](NP(=O)(OC[C@H]1O[C@@H](n2ccc(=O)[nH]c2=O)[C@@]2(CCO2)[C@@H]1O)Oc1cccc2ccccc12)C(=O)OCc1ccccc1 (mixture of isomers)	> 98	5.70	Cmax (Liver [3]): 754 ng/g; Tmax (Liver [4]): 6 h; Drug metabolism (Hepatocyte [5]): 1713 ng/mL; Drug metabolism (Hepatocyte [6]): 293 ng/mL; Drug metabolism (Hepatocyte [7]): 3373 ng/mL; Drug metabolism (Hepatocyte [8]): 107 ng/mL; AUC (Liver [10]): 9142 ng·h/mL; AUClast (Liver [9]): 8427 ng·h/mL
C[C@H](NP(=O)(OC[C@H]1O[C@@H](n2ccc(=O)[nH]c2=O)[C@@]2(CCO2)[C@@H]1O)Oc1ccc(Cl)cc1)C(=O)OCc1ccccc1 (mixture of isomers)	> 98	5.89	–
CC[C@H](NP(=O)(OC[C@H]1O[C@@H](n2ccc(=O)[nH]c2=O)[C@@]2(CCO2)[C@@H]1O)Oc1ccccc1)C(=O)OC(C)C (mixture of isomers)	> 98	< 4.02	–
CC[C@H](N[P@](=O)(OC[C@H]1O[C@@H](n2ccc(=O)[nH]c2=O)[C@@]2(CCO2)[C@@H]1O)Oc1ccccc1)C(=O)OCc1ccccc1	> 98	5.34	–

Structure (SMILES)	CC50 at 72 h [1] [µM]	pEC50 (Hepatitis C virus [2])	other results
C[C@H](N[P@@](=O)(OC[C@H]1O[C@@H](n2ccc(N)nc2=O)[C@@]2(CCO2)[C@@H]1O)Oc1ccccc1)C(=O)OCc1ccccc1	> 98	4.38	–
C[C@H](N[P@](=O)(OC[C@H]1O[C@@H](n2ccc(N)nc2=O)[C@@]2(CCO2)[C@@H]1O)Oc1ccccc1)C(=O)OCc1ccccc1	> 98	4.45	–
CCCCOC(=O)[C@H](C)NP(=O)(OC[C@H]1O[C@@H](n2ccc(=O)[nH]c2=O)[C@@]2(CCO2)[C@@H]1O)Oc1ccccc1 (some centres undefined)	> 98	5.41	Cmax (Liver [3]): 894 ng/g; Tmax (Liver [4]): 6 h; Drug metabolism (Hepatocyte [5]): 351 ng/mL; Drug metabolism (Hepatocyte [6]): 152 ng/mL; pEC50 (Hepatitis C virus [11]): 4.72; Drug metabolism (Hepatocyte [7]): 2730 ng/mL; Ratio EC50 (Hepatitis C virus [12]): 4.8; Drug metabolism (Hepatocyte [8]): 75 ng/mL; AUC (Liver [10]): 10480 ng·h/mL; AUClast (Liver [9]): 9871 ng·h/mL
O=c1ccn([C@@H]2O[C@H](CO)[C@@H](O)[C@]23CCO3)c(=O)[nH]1	> 98	< 4.01	pKi [13]: 5.62
CC(C)OC(=O)[C@H](C)NP(=O)(OC[C@H]1O[C@@H](n2ccc(=O)[nH]c2=O)[C@@]2(CCO2)[C@@H]1O)Oc1ccccc1 (mixture of isomers)	> 98	4.68	–
C[C@H](NP(=O)(OC[C@H]1O[C@@H](n2ccc(=O)[nH]c2=O)[C@@]2(CCO2)[C@@H]1O)Oc1ccccc1)C(=O)OCc1ccccc1 (mixture of isomers)	> 98	5.24	Cmax (Liver [3]): 775 ng/g; Tmax (Liver [4]): 2 h; Drug metabolism (Hepatocyte [5]): 304 ng/mL; Drug metabolism (Hepatocyte [6]): 112 ng/mL; Drug metabolism (Hepatocyte [7]): 2457 ng/mL; Drug metabolism (Hepatocyte [8]): 81 ng/mL; AUClast (Liver [9]): 3263 ng·h/mL
CCCCOC(=O)[C@H](C)N[P@@](=O)(OC[C@H]1O[C@@H](n2ccc(=O)[nH]c2=O)[C@@]2(CCO2)[C@@H]1O)Oc1ccccc1	> 98	5.28	–
CC(C)OC(=O)[C@H](C)NP(=O)(OC[C@H]1O[C@@H](n2ccc(N)nc2=O)[C@@]2(CCO2)[C@@H]1O)Oc1ccccc1 (mixture of isomers)	> 98	6.13	–
CC[C@H](N[P@@](=O)(OC[C@H]1O[C@@H](n2ccc(=O)[nH]c2=O)[C@@]2(CCO2)[C@@H]1O)Oc1ccccc1)C(=O)OCc1ccccc1	> 98	5.31	–
C[C@H](N[P@@](=O)(OC[C@H]1O[C@@H](n2ccc(=O)[nH]c2=O)[C@@]2(CCO2)[C@@H]1O)Oc1cccc2ccccc12)C(=O)OCc1ccccc1	> 98	5.64	–
CC(C)CCOC(=O)[C@H](C)NP(=O)(OC[C@H]1O[C@@H](n2ccc(=O)[nH]c2=O)[C@@]2(CCO2)[C@@H]1O)Oc1ccccc1 (mixture of isomers)	> 98	5.46	–
O=C(OCc1ccccc1)[C@@H](NP(=O)(OC[C@H]1O[C@@H](n2ccc(=O)[nH]c2=O)[C@@]2(CCO2)[C@@H]1O)Oc1ccccc1)c1ccccc1 (mixture of isomers)	> 92.8	< 4.06	–
CC(C)OC(=O)[C@H](C)N[P@](=O)(OC[C@H]1O[C@@H](n2ccc(=O)[nH]c2=O)[C@](C)(F)[C@@H]1O)Oc1ccccc1 [SOFOSBUVIR]	–	–	EC90 (Hepatitis C virus [14]): 7.8 µM; Ratio (Hepatitis C virus [15]): 18.6
COC(=O)C(C)(C)NP(=O)(OC[C@H]1O[C@@H](n2ccc(=O)[nH]c2=O)[C@@]2(CCO2)[C@@H]1O)Oc1ccccc1 (mixture of isomers)	> 98	4.42	–
[N-]=[N+]=N[C@]1(CO)O[C@@H](n2ccc(=O)[nH]c2=O)[C@@H](O)[C@H]1O	–	< 4.00	–
